Test results published in the RNAGym collection of RNA variant scans (doi:10.1126/science.aae0568).
Variants at the floor of the assay were thinned out.

B1: tRNA (parent)
chain: GUUCCGUUGGCGUAAUGGUAACGCGUCUCCCUCCUAAGGAGAAGACUGCGGGUUCGAGUCCCGUACGGAACG

Variants of: B1
Test: yeast fitness relative to wild type (ratio to wild type); higher = fitter; tRNA-Arg(CCU), competitive growth, 37 C, YPD
Method in brief: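 Variants of the tRNA-Arg(CCU) gene were chemically synthesised with a 3% per-site mutation rate across 69 sites and placed at the native genomic locus in Saccharomyces cerevisiae. Six parallel replicates of the pooled strains were competed in YPD at 37°C for 24 hours, and gene amplicons from the start and end populations were read by 100-nucleotide paired-end sequencing. Darwinian fitness relative to wild type was derived from changes in genotype frequencies. Genotypes required ≥ 100 starting reads, and estimates < 0.5 were set to 0.5.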

| Variant | yeast fitness |
| --- | --- |
| U13G C55A | 0.502 |
| U13C C22G A36U C62U C66U A69C | ≤ 0.5 |
| U13C G25C U28G G58A C60G | 0.622 |
| U13C C24U C34U | ≤ 0.5 |
| U13C C24U C34G | 0.556 |
| U13A C24G G25A G39C A40C G51C A69U A70C | ≤ 0.5 |
| U13C U26G U35C G63A A70G | ≤ 0.5 |
| U13C A36G C46A C49A | ≤ 0.5 |
| U13G G41U C66G | ≤ 0.5 |
| U13A G23C C27G C49U U53C C61A G68A | ≤ 0.5 |
| A14C A20C G67A | ≤ 0.5 |
| U13C U47C C62U C66U | ≤ 0.5 |
| U13G A21C C46U G50A | 0.582 |
| U13A C27U C55G | ≤ 0.5 |
| U13C C27U | 0.878 |
| U13C C55A | 0.611 |
| U13G G41C | 0.782 |
| U13G G41C G51A | 0.564 |
| U13C U59C | 0.858 |
| U13C U59A | 0.768 |
| U13C U35C G48A C60A | ≤ 0.5 |

| Variant | yeast fitness |
| --- | --- |
| U13C A21G C31G A45G | 0.619 |
| U13C A21G G39C G50A U59G C61A C62U | 0.502 |
| U13C G17A U47C A65G | ≤ 0.5 |
| U13G G18A A20U C31G | 0.566 |
| U13G G25C | 0.797 |
| U13A C30U C55G G58C G67U | ≤ 0.5 |
| U13C A37U C49G | ≤ 0.5 |
| U13C A15U U16A U19A C34U A57C | ≤ 0.5 |
| U13C U47C | 0.905 |
| U13C A70C | 1.09 |
| U13G G18C C30U C33G A65C A70G | ≤ 0.5 |
| U13A U54C | 0.934 |
| U13G U47C | 1.02 |
| U13C C66U | 0.932 |
| U13C C29A A69C | 0.576 |
| U13A C31A G44A A65G A70U | ≤ 0.5 |
| U13A G39A | 0.782 |
| U13C C22A G23C C34U A36G A40U | ≤ 0.5 |
| A14C A15U C34G G50A | ≤ 0.5 |
| U13C G51C G67A | ≤ 0.5 |
| U13C C30G A37U U47C A70G | ≤ 0.5 |

| Variant | yeast fitness |
| --- | --- |
| U13A C27U | 0.984 |
| U13A G23C C27G U53C C61A | 0.509 |
| A14C A20G | 0.647 |
| U13A U26G C27A G39C A42G G51C C66U A69U | ≤ 0.5 |
| U13G C46G | 1.12 |
| U13G C27A C30A G63C | 0.537 |
| U13C C27G G63C | 0.548 |
| U13G U47G C66U | ≤ 0.5 |
| U13G C22U G25A | 1.01 |
| U13C A21C C27U G63A A65G | ≤ 0.5 |
| U13C A15C C46G A69C | ≤ 0.5 |
| U13A C27G G52A U53C G63C | ≤ 0.5 |
| U13C A40C | 0.882 |
| U13C A14G A42C C61G C62U | ≤ 0.5 |
| A14C A20U C31U G38C U59A | ≤ 0.5 |
| U13C C29U C55U | ≤ 0.5 |
| U13G A69U | 0.931 |
| U13C G48A C62A | 0.689 |
| U13C G17A C22A G25A | ≤ 0.5 |
| U13G U16G C31G C49U A57G | ≤ 0.5 |
| U13G A40G G44C C61G | ≤ 0.5 |

| Variant | yeast fitness |
| --- | --- |
| U13A G18C A20C C24U C30U A40C G68C | ≤ 0.5 |
| U13G C22U A45U U59C | 0.54 |
| U13C C46G | 0.97 |
| U13G A21U C22G U35A A65G A70C | ≤ 0.5 |
| U13C C24U G41A C62A | ≤ 0.5 |
| U13A U28C G41A G44A A70U | ≤ 0.5 |
| U13C C29G A65U A70U | 0.588 |
| U13C A15C A20G C22U G25A C27G C30A A57C | 0.542 |
| A14C A15C U16C C27U C29A C34G G50C | ≤ 0.5 |
| U13A U19C A20U C29G C33G A37G C49U C66U | 0.601 |
| U13C C31A C46U A70C | ≤ 0.5 |
| A14C A21C C24U A36U A43U C55U | ≤ 0.5 |
| U13G A40C C49G U53A | ≤ 0.5 |
| U13A C33G U54A U59A G67A | 0.504 |
| U13C G68C | 0.877 |
| U13A G50A | 0.806 |
| A14C A20G A42C G48C | ≤ 0.5 |
| U13A C22U | 0.859 |
| U13A C33U A45C C46G U54C A69U | ≤ 0.5 |
| U13C C27A C61A | ≤ 0.5 |
| A14C A20U C31U G38C G67A | 0.53 |
